The results in this text go back to ChEMBL document CHEMBL1811845, “Modulation of GABAA-receptors by honokiol and derivatives: subtype selectivity and structure-activity relationship” (J Med Chem, 2011).

For experiment [1], the target named is T1, GABA-A receptor alpha-1/beta-3 (Homo sapiens, UniProt P14867+P28472).
T1 sequence (P14867 whole entry): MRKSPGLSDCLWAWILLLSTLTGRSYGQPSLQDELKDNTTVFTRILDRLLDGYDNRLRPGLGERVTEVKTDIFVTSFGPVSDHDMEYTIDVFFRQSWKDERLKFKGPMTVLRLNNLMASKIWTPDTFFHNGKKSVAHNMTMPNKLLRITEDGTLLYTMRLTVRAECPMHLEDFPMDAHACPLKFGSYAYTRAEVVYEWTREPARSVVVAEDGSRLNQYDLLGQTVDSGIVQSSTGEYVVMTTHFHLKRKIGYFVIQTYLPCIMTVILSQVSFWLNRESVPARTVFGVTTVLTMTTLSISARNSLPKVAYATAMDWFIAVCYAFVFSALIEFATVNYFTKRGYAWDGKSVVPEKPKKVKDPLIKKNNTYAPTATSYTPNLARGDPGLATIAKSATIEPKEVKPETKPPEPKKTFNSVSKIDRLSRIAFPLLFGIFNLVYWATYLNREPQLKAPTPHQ
T1 sequence (P28472 whole entry): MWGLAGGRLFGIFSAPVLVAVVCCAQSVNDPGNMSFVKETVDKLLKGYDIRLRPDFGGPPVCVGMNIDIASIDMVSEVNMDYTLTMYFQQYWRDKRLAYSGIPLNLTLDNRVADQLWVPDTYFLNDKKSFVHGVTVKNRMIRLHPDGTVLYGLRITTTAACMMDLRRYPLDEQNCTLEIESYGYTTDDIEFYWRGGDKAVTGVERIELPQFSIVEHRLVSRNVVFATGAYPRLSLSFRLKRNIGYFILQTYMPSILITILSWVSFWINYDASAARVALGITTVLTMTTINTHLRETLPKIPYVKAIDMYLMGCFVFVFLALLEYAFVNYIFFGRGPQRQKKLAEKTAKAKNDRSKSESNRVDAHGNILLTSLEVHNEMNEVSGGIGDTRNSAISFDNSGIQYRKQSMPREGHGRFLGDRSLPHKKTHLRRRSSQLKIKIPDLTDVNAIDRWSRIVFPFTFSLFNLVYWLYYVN
Briefly: Modulation of GABA Aalpha1beta3 receptor expressed in Xenopus laevis oocytes assessed as potentiation of GABA-induced chloride current at holding potential -70 mV by two-microelectrode voltage clamp technique. The experiment is classed as cell-based, Oocyte.

The target of experiment [2] is T2, Gamma-aminobutyric acid receptor subunit alpha-5/beta-2 (Homo sapiens, UniProt P31644+P47870).
T2 sequence (P47870 whole entry): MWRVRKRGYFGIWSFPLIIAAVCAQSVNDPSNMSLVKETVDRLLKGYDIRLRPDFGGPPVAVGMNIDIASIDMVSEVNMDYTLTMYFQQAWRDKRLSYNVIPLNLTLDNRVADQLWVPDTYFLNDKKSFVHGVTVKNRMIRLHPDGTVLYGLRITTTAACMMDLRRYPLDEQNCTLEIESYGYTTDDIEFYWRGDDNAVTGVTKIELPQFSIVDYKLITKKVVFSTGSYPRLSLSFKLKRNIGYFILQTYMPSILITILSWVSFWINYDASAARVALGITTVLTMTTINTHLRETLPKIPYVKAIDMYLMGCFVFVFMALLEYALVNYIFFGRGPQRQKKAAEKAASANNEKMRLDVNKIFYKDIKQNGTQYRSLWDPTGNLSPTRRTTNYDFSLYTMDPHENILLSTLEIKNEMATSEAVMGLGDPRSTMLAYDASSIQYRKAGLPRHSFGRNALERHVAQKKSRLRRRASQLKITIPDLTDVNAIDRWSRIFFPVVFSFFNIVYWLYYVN
T2 sequence (P31644 whole entry): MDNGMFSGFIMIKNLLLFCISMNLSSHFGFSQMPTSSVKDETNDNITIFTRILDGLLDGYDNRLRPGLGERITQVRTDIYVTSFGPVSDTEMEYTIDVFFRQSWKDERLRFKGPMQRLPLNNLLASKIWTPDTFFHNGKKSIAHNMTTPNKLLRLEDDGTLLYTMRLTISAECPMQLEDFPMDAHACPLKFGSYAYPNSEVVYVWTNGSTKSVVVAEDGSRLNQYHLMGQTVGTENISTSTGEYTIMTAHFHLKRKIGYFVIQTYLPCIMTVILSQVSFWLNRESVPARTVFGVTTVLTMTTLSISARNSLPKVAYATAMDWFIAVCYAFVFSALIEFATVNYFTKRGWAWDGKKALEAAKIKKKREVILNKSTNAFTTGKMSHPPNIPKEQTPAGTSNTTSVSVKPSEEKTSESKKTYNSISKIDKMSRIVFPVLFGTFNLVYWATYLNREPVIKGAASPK
The experiment can be described thus: Modulation of GABA Aalpha5beta2 receptor expressed in Xenopus laevis oocytes assessed as potentiation of GABA-induced chloride current at holding potential -70 mV by two-microelectrode voltage clamp technique. It counts as cell-based, Oocyte. The method in brief: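 Stage V–VI Xenopus oocytes, defolliculated with 2 mg/mL collagenase, injected with α(1, 2, 3 or 5) and β2 cRNAs mixed 1:1, then kept at 18 °C in ND96 (pH 7.4). Enhancement = I(GABA+compound)/IGABA − 1. Curves were Hill-fitted for EC50. Bath DMSO was at most 0.3%, matched in controls.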

In experiment [3] the target is GABA-A receptor alpha-1/beta-3 (Homo sapiens) (UniProt P14867+P28472). The experiment can be described thus: Modulation of GABA Aalpha1beta3 receptor expressed in Xenopus laevis oocytes assessed as potentiation of GABA-induced chloride current at holding potential -70 mV by two-microelectrode voltage clamp technique relative to GABA. The following applies: Oocyte. It counts as cell-based. The method in brief: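 α1β3 receptors were expressed in defolliculated stage V–VI Xenopus oocytes and kept at 18 °C in ND96, pH 7.4. Potentiation was computed as (I(GABA+compound)/IGABA)−1, and EC50 and Hill coefficient came from nonlinear fits. Matched DMSO was ≤0.3%.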

Experiment [4] concerns the target Gamma-aminobutyric acid receptor subunit alpha-5/beta-2 (Homo sapiens) (UniProt P47870+P31644). Briefly: Modulation of GABA Aalpha5beta2 receptor expressed in Xenopus laevis oocytes assessed as potentiation of GABA-induced chloride current at holding potential -70 mV by two-microelectrode voltage clamp technique relative to GABA. The following applies: Oocyte. The experiment is classed as cell-based. The method in brief:
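Oocytes were injected with α1, α2, α3 or α5 plus β2 cRNA at a 1:1 ratio and stored at 18 °C in ND96, pH 7.4. Enhancement was (I(GABA+compound)/IGABA)−1, and concentration-response data were Hill-fitted for EC50 and nH. Matched DMSO was ≤0.3%.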

Experiment [5] has as its target GABA-A receptor; GABA-A site (alpha1/beta2 interface) (Homo sapiens) (UniProt P14867+P47870). Briefly: Modulation of GABA Aalpha1beta2 receptor expressed in Xenopus laevis oocytes assessed as potentiation of GABA-induced chloride current at holding potential -70 mV at 30 uM by two-microelectrode voltage clamp technique relative to GABA. The following applies: Oocyte. It counts as cell-based. The method in brief:
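Single-concentration screen at 30 μM on α1β2 receptors (cRNA 1:1) in Xenopus oocytes. Enhancement was (I(GABA+compound)/IGABA)−1. DMSO was matched in control and test solutions, maximum 0.3% in the bath.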

As a reminder, the EC50 is the concentration that produces a half-maximal response.

Each structure is given as a SMILES string.

For `C=CCc1ccc(O)c(-c2ccc(O)c(CC=C)c2)c1` [HONOKIOL], the EC50 in experiment [1] was determined as 59.6 µM; in experiment [2], 23.4 µM. The Smax was found to be 878% in experiment [3] and 347% in experiment [4]. In addition, in experiment [5], the Activity worked out at 376%.
